From ChEMBL document CHEMBL1153772 (J Nat Prod, 2009)

What was measured:
[1] = test system: SK-MEL-28; assay: Cytotoxicity against human SK-MEL-28 cells assessed cell growth; format: functional
[2] = test system: SF-539; assay: Cytotoxicity against human SF539 cells assessed cell growth; format: functional
[3] = Permeability at 50 uM at pH 5 by PAMPA; format: ADME; details: read-out: permeability
[4] = test system: BT-549; assay: Cytotoxicity against human BT549 cells assessed cell growth; format: functional
[5] = test system: MDA-MB-231; assay: Cytotoxicity against human MDA-MB-231 cells assessed cell growth; format: functional
[6] = test system: UO-31; assay: Cytotoxicity against human UO31 cells assessed cell growth; format: functional
[7] = species: Homo sapiens; assay: Stability in human plasma in presence of PBS at 40 uM after 3 hrs
[8] = test system: NCI/ADR-RES; assay: Cytotoxicity against human NCI/ADR-RES cells; format: functional, cell-based
In short: (§1)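 IC50 value derived from at least three separate assay runs per sample.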

[9] = test system: A498; assay: Cytotoxicity against human A498 cells assessed cell growth; format: functional
[10] = test system: U-251; assay: Cytotoxicity against human U251 cells assessed cell growth; format: functional
[11] = test system: COLO 205; assay: Cytotoxicity against human COLO205 cells assessed cell growth; format: functional
[12] = Cytotoxicity against human Hs 578T cells assessed cell growth; format: functional
[13] = test system: LOX IMVI; assay: Cytotoxicity against human LOXIMVI cells assessed cell growth; format: functional
[14] = test system: BXPC-3; assay: Cytotoxicity against human BxPC3 cells; format: functional, cell-based; in short: as §1
[15] = test system: HCT-116; assay: Cytotoxicity against human HCT116 cells assessed cell growth; format: functional
[16] = test system: KM12; assay: Cytotoxicity against human KM12 cells assessed cell growth; format: functional
[17] = test system: OVCAR-5; assay: Cytotoxicity against human OVCAR5 cells assessed cell growth; format: functional
[18] = test system: SNB-19; assay: Cytotoxicity against human SNB19 cells assessed cell growth; format: functional
[19] = test system: MDA-MB-468; assay: Cytotoxicity against human MDA-MB-468 cells assessed cell growth; format: functional
[20] = test system: NCI-H460; assay: Cytotoxicity against human NCI-H460 cells assessed cell growth; format: functional
[21] = test system: NCI-H23; assay: Cytotoxicity against human NCI-H23 cells assessed cell growth; format: functional
[22] = test system: NCI/ADR-RES; assay: Cytotoxicity against human NCI/ADR-RES cells assessed cell growth; format: functional
[23] = test system: HT-29; assay: Cytotoxicity against human HT-29 cells assessed cell growth; format: functional
[24] = test system: HCC 2998; assay: Cytotoxicity against human HCC2998 cells assessed cell growth; format: functional
[25] = species: Homo sapiens; assay: Protein binding in human plasma at 1 uM; details: read-out: PPB (converted)
[26] = Solubility at pH 6.2; format: physicochemical; details: buffer
[27] = test system: ASPC1; assay: Cytotoxicity against human AsPC1 cells; format: functional, cell-based; in short: as §1
[28] = test system: 786-0; assay: Cytotoxicity against human 786-0 cells assessed cell growth; format: functional
[29] = test system: NCI-H226; assay: Cytotoxicity against human NCI-H226 cells assessed cell growth; format: functional
[30] = test system: HOP-92; assay: Cytotoxicity against human HOP92 cells assessed cell growth; format: functional
[31] = test system: SR; assay: Cytotoxicity against human SR cells assessed cell growth; format: functional
[32] = test system: HCT-15; assay: Cytotoxicity against human HCT15 cells assessed cell growth; format: functional
[33] = test system: OVCAR-3; assay: Cytotoxicity against human OVCAR-3 cells assessed cell growth; format: functional
[34] = Stability in mouse plasma in presence of PBS at 40 uM after 3 hrs; format: ADME, cell-free; details: read-out: Stability
[35] = Metabolic satbility in human liver microsomes assessed as compound remaining at 1 uM after 60 min in the absence of NADPH; format: ADME, Microsome; details: read-out: Stability
[36] = species: Homo sapiens; assay: Unbound fraction in human plasma at 10 uM
[37] = test system: SF-295; assay: Cytotoxicity against human SF295 cells assessed cell growth; format: functional
[38] = test system: MOLT-4; assay: Cytotoxicity against human MOLT4 cells assessed cell growth; format: functional
[39] = test system: Vero; assay: Cytotoxicity against african green monkey Vero cells; format: cell-based; details: Chlorocebus sabaeus; in short: as §1
[40] = test system: HOP-62; assay: Cytotoxicity against human HOP62 cells assessed cell growth; format: functional
[41] = test system: SNB-75; assay: Cytotoxicity against human SNB75 cells assessed cell growth; format: functional
[42] = Stability in PBS and inorganic phosphate at 40 uM after 3 hrs; format: physicochemical; details: read-out: Stability
[43] = test system: MIA PaCa-2; assay: Cytotoxicity against human MIAPaCa2 cells; format: functional, cell-based; in short: as §1
[44] = test system: SK-MEL-5; assay: Cytotoxicity against human SK-MEL-5 cells assessed cell growth; format: functional
[45] = Protein binding in mouse plasma at 10 uM; format: ADME, cell-free; details: read-out: PPB (converted)

Compound: CC(=O)N(C)CCc1cc(Br)c(OCCCNc2ncn(C)c3ncnc2-3)c(Br)c1 [APHROCALLISTIN]
- Activity [1]: 84.58%
- Activity [2]: 80.09%
- Papp at 50 µM [3]: 33 ×10⁻⁶ cm/s
- Activity [4]: 56.49%
- Activity [5]: 74.94%
- Activity [6]: 79.45%
- remaining at 3 h, 40 µM [7]: 103%
- IC50 [8]: 34.3 µM
- Activity [9]: 71.71%
- Activity [10]: 79.39%
- Activity [11]: 104.32%
- Activity [12]: 52.48%
- Activity [13]: 55.23%
- IC50 [14]: 70.9 µM
- Activity [15]: 28.57%
- Activity [16]: 88.97%
- Activity [17]: 88.65%
- Activity [18]: 71.64%
- Activity [19]: 25.48%
- Activity [20]: 60.08%
- Activity [21]: 42.18%
- Activity [22]: 72.89%
- Activity [23]: 88.11%
- Activity [24]: 65.57%
- fraction unbound at 1 µM [25]: 0.044
- solubility [26]: > 267 µg/mL
- IC50 [27]: > 100 µM
- Activity [28]: 70.65%
- Activity [29]: 44.72%
- Activity [30]: 75.25%
- Activity [31]: 10.72%
- Activity [32]: 99.13%
- Activity [33]: 87.3%
- remaining at 3 h, 40 µM [34]: 96.3%
- remaining at 1 h, 1 µM [35]: 118%
- fraction unbound at 10 µM [36]: 0.103
- Activity [37]: 50.01%
- Activity [38]: 50.93%
- IC50 [39]: 76.1 µM
- Activity [40]: 71.38%
- Activity [41]: 81.17%
- remaining at 3 h, 40 µM [42]: 76.5%
- IC50 [43]: 26.6 µM
- Activity [44]: 20%
- fraction unbound at 10 µM [45]: 0.309
